Sampled rows, rich in hits. Any-hit rate of the full collection: about 3.7%.
Furin inhibitor – human furin inhibition | P09958 | purified furin, fluorogenic substrate cleavage | inhibition, % at 20 µM or 30 µM | 220,000 compounds, 0.061% hits | AID 463115; in the data active = inhibition above about 25%
NPY Y1 blocker – antagonists of human neuropeptide Y receptor Y1 | HEK293-CNG Y1 cells, membrane potential fluorescence; NPY at EC95, then isoproterenol | inhibition, % at 3.6 µM | 200,000 compounds, 1% hits;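 active = inhibition above the campaign mean inhibition of all tested compounds plus 3 SD, cut at about 20% in these data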;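 note: 0% = DMSO wells given NPY plus isoproterenol and 100% = isoproterenol alone without NPY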
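material = HEK293 cells with Y1 receptor plus CNG channel | also added = NPY 25 nM then isoproterenol 1 µM plus Ro 20-1724 25 µM | schedule = dye 3 h, compound 60 min room temperature, stimulation 45 min | measured by = membrane potential fluorescence | benchmarks = high control isoproterenol alone, low control NPY with isoproterenol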
NPY2 pot ag – potentiates or activates human NPY-Y2 receptor. P49146. cells expressing NPY-Y2, potentiator/agonist read-out. activation, % at 3.6 µM. 220,000 compounds, 0.45% hits. AID 1359; in the data active = activation above about 27%;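 note: cells stimulated with NPY near EC25 plus isoproterenol at EC100; 0% = vehicle plus submaximal agonist and 100% = vehicle plus saturating agonist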
NPY-Y1 PAM-ag – potentiators or agonists of human neuropeptide Y receptor Y1; NPY-Y1 expressing cells, potentiator/agonist activation; AID 1304; P25929; activation, % at 3.6 µM; 220,000 compounds, 0.37% hits; in the data active = activation above about 33%, passing the limit was not always enough;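 note: cells stimulated with NPY at EC10 then isoproterenol at EC100; 0% = low agonist plus stimulus and 100% = saturating agonist plus stimulus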
NPY-Y2 antag – blocks the human neuropeptide Y Y2 receptor; NPY-Y2 expressing cells, antagonist mode; AID 793; P49146; inhibition, % at 2.7 µM; 140,000 compounds, 0.99% hits; in the data active = inhibition above about 17%;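 note: 0% = vehicle with agonist challenge and 100% = reference antagonist with challenge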
Cl transport mod – modulates chloride dependent transport by human KCC2. Q9H2X9. KCC2 cells, thallium flux FluoZin-2 fluorescence. AID 1456. B-score of Tl+ flux slope (higher = more flux/activation; lower = inhibition) at 10 µM. 190,000 compounds, 2.2% hits;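 active = thallium flux slope and its plate-corrected score both differing from the plate sample mean at a set confidence after two filtering rounds, in either direction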;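 note: slope of fluorescence scaled to starting intensity during 10 to 20 s after thallium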
Target sequence (Q9H2X9 whole entry, looked up): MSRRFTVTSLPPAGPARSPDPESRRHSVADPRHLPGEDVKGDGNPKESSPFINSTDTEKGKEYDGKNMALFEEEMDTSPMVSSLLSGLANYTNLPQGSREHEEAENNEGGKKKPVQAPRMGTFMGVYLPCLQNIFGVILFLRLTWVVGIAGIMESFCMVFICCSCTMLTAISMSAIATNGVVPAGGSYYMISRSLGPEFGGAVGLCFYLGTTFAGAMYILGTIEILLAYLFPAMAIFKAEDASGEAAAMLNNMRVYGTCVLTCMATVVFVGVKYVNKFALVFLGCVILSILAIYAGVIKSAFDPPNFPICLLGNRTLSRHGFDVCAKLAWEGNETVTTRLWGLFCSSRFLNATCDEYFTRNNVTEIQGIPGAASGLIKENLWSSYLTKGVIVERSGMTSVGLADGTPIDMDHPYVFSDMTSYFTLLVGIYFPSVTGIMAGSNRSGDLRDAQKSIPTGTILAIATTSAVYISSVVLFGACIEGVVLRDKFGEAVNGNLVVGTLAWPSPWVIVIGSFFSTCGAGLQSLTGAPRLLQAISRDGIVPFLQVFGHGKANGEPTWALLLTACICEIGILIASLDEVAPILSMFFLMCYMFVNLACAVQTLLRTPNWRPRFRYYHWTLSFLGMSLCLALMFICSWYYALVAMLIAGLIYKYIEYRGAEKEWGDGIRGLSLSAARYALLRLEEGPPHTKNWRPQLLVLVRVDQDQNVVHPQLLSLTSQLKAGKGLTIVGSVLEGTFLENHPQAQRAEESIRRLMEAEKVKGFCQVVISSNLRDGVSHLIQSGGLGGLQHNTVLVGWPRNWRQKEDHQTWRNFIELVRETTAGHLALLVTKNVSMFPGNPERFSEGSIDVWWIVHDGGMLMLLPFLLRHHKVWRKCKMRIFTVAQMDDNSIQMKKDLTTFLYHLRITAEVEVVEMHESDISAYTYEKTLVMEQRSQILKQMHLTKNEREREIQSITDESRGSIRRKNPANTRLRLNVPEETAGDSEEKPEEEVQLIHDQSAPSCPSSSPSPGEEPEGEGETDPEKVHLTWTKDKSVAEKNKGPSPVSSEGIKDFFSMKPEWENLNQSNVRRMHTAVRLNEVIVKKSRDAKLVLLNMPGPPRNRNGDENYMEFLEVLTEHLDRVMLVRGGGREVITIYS
KCC2 secondary – KCC2 (human) modulation, secondary assay | shares compounds with Cl transport mod | HEK293-KCC2, thallium flux, FluoZin2 fluorescence; hits give high values | normalised thallium flux (F/F0 slope) at 10 µM | 3,700 compounds, 15% hits;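 active = thallium flux slope above the same plate's solvent-only control mean plus 3 SD; inconclusive = the two replicate wells disagree; inactive = no significant difference from solvent-only control wells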
KCC2 bumet counter – bumetanide-insensitive thallium flux in KCC2 cells with ouabain, counter-screen; HEK293-KCC2 + bumetanide/ouabain, thallium flux FluoZin2; hits give high values; AID 1714; 3,700 compounds, 49% hits; shares compounds with Cl transport mod; normalized thallium flux at 10 µM;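 active = thallium entry rate above the same plate's blocked-transporter control wells by more than 3 SD; inconclusive = the two repeat wells disagree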;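 note: raw slope of fluorescence over initial fluorescence between 10 and 20 s after thallium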
KCC2 sec2 – confirmation of human KCC2 transport modulators. shares compounds with Cl transport mod. HEK293-KCC2, thallium flux FluoZin2 fluorescence; actives lie on both sides; F/F0 rise rate, 10–20 s post-thallium. normalized thallium flux at 10 µM. 3,700 compounds, 23% hits. AID 1715;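 active = thallium flux slope more than 3 SD above or below the plate's solvent-only control mean, mostly below; inconclusive = the two repeat wells disagreed; inactive = no significant shift from solvent-only controls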;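 note: raw slope with 0.1% DMSO as baseline and bumetanide as block control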
HEK293 Tl flux – parental HEK flux effect, counter-screen; shares compounds with Cl transport mod; HEK293 parental cells, thallium flux FluoZin2, ouabain; baseline-ratio fluorescence slope, 10–20 s after thallium; thallium flux rate (normalised fluorescence) at 10 µM; 3,700 compounds, 46% hits;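 active = thallium flux rate significantly above the same plate's solvent-only control wells, beyond their mean plus 3 SD; inconclusive = the two replicate wells gave conflicting results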
KCC2 ouabain – confirmation of human KCC2 modulators with ouabain; shares compounds with Cl transport mod; HEK293-KCC2, thallium flux FluoZin2 fluorescence; bidirectional: low = inhibitor, high = activator; raw Tl+ flux slope (below DMSO = inhibition, above = activation) at 10 µM; 3,700 compounds, 48% hits; AID 1717;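 active = thallium flux slope beyond 3 SD from same-plate DMSO control mean in most replicates, usually higher, sometimes lower; inconclusive = repeat tests gave conflicting results; inactive = no significant difference from controls in most replicates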;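 note: slope of initial-normalized fluorescence between seconds 10 and 20 after thallium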
HEK293 Tl flux2 – acts in parental HEK cells, second KCC2 counter-screen; shares compounds with Cl transport mod; HEK293 parental, thallium flux FluoZin-2 fluorescence slope; thallium flux slope at 10 µM; 3,700 compounds, 33% hits; AID 1718;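 active = thallium flux slope above the same plate's solvent-control mean plus 3 SD in both duplicate wells; inconclusive = duplicate wells that disagreed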;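 note: run without ouabain in cells lacking the KCC2 cotransporter; slope of fluorescence scaled to its starting value between 10 and 20 s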
The depositor's hits bear a star; ? = inconclusive; nt = no result given.

SMILES	Furin inhibitor	NPY Y1 blocker	NPY2 pot ag	NPY-Y1 PAM-ag	NPY-Y2 antag	Cl transport mod	KCC2 secondary	KCC2 bumet counter	KCC2 sec2	HEK293 Tl flux	KCC2 ouabain	HEK293 Tl flux2
CN(Cc1cccc(Cl)c1Cl)c1ccc(S(=O)(=O)N2CCCCC2)cc1[N+](=O)[O-]	-23.9	-1.2	-3.1	6.7	0.3	0.269	nt	nt	nt	nt	nt	nt
CC1Cc2nc(SCC(=O)N3CCN(c4ccccc4)CC3)n(CCc3ccccc3)c(=O)c2S1 (stereo unspecified)	-1.6	13.6	2.3	11.2	13.7	-0.515	nt	nt	nt	nt	nt	nt
Cc1cccc2c(-c3ccccc3)cc(=O)[nH]c12	-21.8	7.6	8.2	-0.3	2.1	-0.764	nt	nt	nt	nt	nt	nt
CCOC(=O)c1sc2nc(C)[nH]c(=S)c2c1C	-24.8	1.1	-3.4	-11.5	nt	200*	0.0536*	0.153*	0.0521*	0.113*	0.119*	0.0498*
Cc1[nH]c(=S)c(C#N)c(-c2ccco2)c1C(=O)N(C)C	-12.6	5.5	-1.1	6.8	nt	0.355	nt	nt	nt	nt	nt	nt
O=C(CCCOc1ccccc1)Nc1ccncc1	-13.1	-2.9	-8.2	-0.1	2.1	-0.0157	nt	nt	nt	nt	nt	nt
Cc1cc(C)n(-c2nc(SCC(=O)O)c3c4c(sc3n2)COC(C)(C)C4)n1	-18.9	nt	-1.7	-6.8	nt	1.78	nt	nt	nt	nt	nt	nt
CC1(C)CC(=O)C2=C(C1)OC(N)=C(C#N)C2c1cc2c(cc1[N+](=O)[O-])OCO2 (stereo unspecified)	-15.3	-3.5	5.5	1.7	1.2	-0.124	nt	nt	nt	nt	nt	nt
C/C(=N\NC(=O)c1ccc(Cl)c(Cl)c1)c1ccc(Br)s1	-16.6	1.3	13.3	6.7	2.9	7.17*	0.00755	0.00897*	0.0359	0.0225*	0.0253*	0.0169*
Cc1cc(C)c(S(C)(=O)=O)c(NN)n1	-13.1	-3.8	-5.8	-4.4	nt	0.467	nt	nt	nt	nt	nt	nt
CCCCC(c1nnnn1Cc1ccco1)N1CCN(c2nc3ccccc3s2)CC1 (stereo unspecified)	-22.3	2.6	-11.4	-4.8	7.5	-6.93*	0.00918	0.00634	?	0.00668	0.0152*	0.0106
COC(=O)c1cc(C)[nH]c2c(C)cc3nc4ccccc4c3c12	-13.2	nt	4.6	3.1	nt	nt	nt	nt	nt	nt	nt	nt
S=C(NCc1ccc(Cl)cc1)NN1CCOCC1	-22.7	-2.1	7.7	16.1	nt	0.459	nt	nt	nt	nt	nt	nt
O=C(/C(=N\Nc1ccc(Br)cc1)Sc1nnnn1-c1ccccc1)c1ccccc1	-13.8	-2.2	5.5	-9.1	0.6	2.16	nt	nt	nt	nt	nt	nt
Cc1cc(NC(=O)CSc2ccc(-c3ccccc3)nn2)no1	-22.4	-7.0	12.3	3.2	-0.3	-7.45*	0.00585	0.00509	0.0243*	?	0.013*	0.009
Cc1[nH]n(-c2ccccc2)c(=O)c1/C=N/N1C(=O)c2cccc3cccc(c23)C1=O	-4.9	-3.3	-2.0	-2.8	nt	24.5*	?	0.0198*	0.045*	0.0169*	0.0322*	0.0166*
CC(C)Cn1c(N)c(C(=O)CSc2ncnc3sc4c(c23)CCCC4)c(=O)n(C)c1=O	-15.2	2.6	-2.4	2.6	1.5	7.94*	0.0177	0.0141*	0.0312	0.0137*	0.0213*	0.0138*
O=C(COC(=O)CCc1c[nH]c2ccccc12)NCc1ccc2c(c1)OCO2	-18.7	8.8	-11.8	-33.5	nt	-0.606	nt	nt	nt	nt	nt	nt
CC1CCCN(c2nc3nonc3nc2N2CCCC(C)C2)C1 (stereo unspecified)	-2.5	9.5	2.2	-16.9	3.4	-1.23	nt	nt	nt	nt	nt	nt
COc1ccc(-c2cc(C(=O)NCc3cccnc3)no2)cc1OC	-4.5	2.2	-6.9	-11.9	-0.6	-0.0256	nt	nt	nt	nt	nt	nt
Cn1c(-c2csc(-c3ccccc3)n2)n[nH]c1=S	-25.9	5.0	-15.6	-27.4	nt	5.23*	0.00706	0.0207*	0.0333	0.0171*	0.0276*	0.0205*
CCn1c(-c2sc(-c3ccccc3)nc2C)n[nH]c1=S	-24.8	-0.3	-8.1	-39.2	nt	3.89*	0.00617	0.0132*	0.0347	0.0138*	?	0.0173*
O=C(COc1ccc([N+](=O)[O-])cc1)NNC(=S)NC(=O)c1ccc(Br)cc1	-27.8	1.8	12.8	13.8	nt	6.05*	?	0.0292*	0.0299	0.0179*	0.0271*	?
Cc1ccc(C(=O)O)cc1NC(=O)CSc1ncnc2sc3c(c12)CCC3	-16.4	nt	6.4	-4.0	nt	10.4*	0.00689	0.0156*	0.0364	0.0165*	0.0254*	0.0179*
N#C/C(=N\Nc1ccccc1)C(N)=S	18.5	nt	2.1	0.9	nt	0.529	nt	nt	nt	nt	nt	nt
SMILES	Furin inhibitor	NPY Y1 blocker	NPY2 pot ag	NPY-Y1 PAM-ag	NPY-Y2 antag	Cl transport mod	KCC2 secondary	KCC2 bumet counter	KCC2 sec2	HEK293 Tl flux	KCC2 ouabain	HEK293 Tl flux2
CCOC(=O)C(C)Sc1ncc(OC)c(Sc2ccc(Cl)cc2)n1 (stereo unspecified)	-13.4	8.1	-21.9	-10.6	16.6	-0.00953	nt	nt	nt	nt	nt	nt
O=C(Nc1nnc(C2=COCCO2)o1)c1ccc(Cl)cc1	-15.8	8.8	6.4	-11.9	4.6	8.51*	?	0.0258*	0.0294	0.0208*	0.0325*	?
O=C1CSC(c2cn(-c3ccccc3)nc2-c2cc3ccccc3oc2=O)N1Cc1ccccc1 (stereo unspecified)	-12.1	10.9	-14.7	-27.8	2.9	nt	nt	nt	nt	nt	nt	nt
CC(C)(SC(=S)N1CCCCCC1)C(=O)O	-23.3	3.5	7.2	-8.0	nt	0.431	nt	nt	nt	nt	nt	nt
CN1CCN(C(=O)c2cc(COc3c(F)cccc3F)on2)CC1c1ccccc1 (stereo unspecified)	-23.2	0.0	-1.2	5.1	nt	-4*	0.00714	0.00475	0.0331	0.00669	0.0152*	0.0117
Cc1ccccc1-n1nnnc1SC1CCOC1=O (stereo unspecified)	-19.4	-3.0	4.4	1.9	-1.0	0.222	nt	nt	nt	nt	nt	nt
CN1/C(=C\C=Nc2ccc3ccccc3c2)C(C)(C)c2ccccc21	24.9	-0.9	6.8	1.3	2.8	nt	nt	nt	nt	nt	nt	nt
Cc1cccc(/C=N/n2c(-c3ccco3)n[nH]c2=S)c1	-21.4	nt	2.6	-26.4	nt	17.5*	0.0118*	0.068*	0.0314	0.0164*	0.0404*	0.0113*
Cn1c(O)c(C2=c3ccccc3=NC2=O)[nH]c1=S	-21.5	1.1	7.4	-1.4	-4.1	27.4*	0.0154*	0.0614*	0.032	0.0306*	0.0427*	0.0139*
CCCN(CC1CC1)C(=S)NC(=O)c1ccc(S(=O)(=O)N2CCOCC2)cc1	-19.0	11.5	-11.8	-4.8	nt	5.64*	0.0181	0.0186*	0.0332	0.0166*	0.0237*	0.018*
